Several values for one entry are separate records, joined by “and”; a condition that tells them apart may be missing. Equal values may be shown once.

T1 sequence (P11712 whole entry): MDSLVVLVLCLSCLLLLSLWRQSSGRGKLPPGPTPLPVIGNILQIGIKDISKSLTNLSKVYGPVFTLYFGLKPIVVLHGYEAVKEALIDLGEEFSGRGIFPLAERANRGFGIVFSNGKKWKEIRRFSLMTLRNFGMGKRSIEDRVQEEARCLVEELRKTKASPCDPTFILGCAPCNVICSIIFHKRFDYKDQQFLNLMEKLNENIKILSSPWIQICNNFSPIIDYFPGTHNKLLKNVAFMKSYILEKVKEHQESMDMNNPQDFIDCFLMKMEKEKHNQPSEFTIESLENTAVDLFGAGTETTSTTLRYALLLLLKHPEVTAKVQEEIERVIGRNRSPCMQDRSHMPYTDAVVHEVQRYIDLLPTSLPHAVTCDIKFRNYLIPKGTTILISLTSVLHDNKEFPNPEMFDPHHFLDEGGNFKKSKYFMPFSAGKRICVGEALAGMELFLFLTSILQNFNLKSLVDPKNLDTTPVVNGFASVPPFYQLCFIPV

One series addresses T1, CYP2C9 (Homo sapiens, UniProt P11712). Briefly: Inhibition of human CYP2C9 assessed as (S)-Flurbiprofen hydroxylation at 1 uM. The series is classed as ADME. To be noted: probe (S)-flurbiprofen. The method in brief: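 Reconstituted CYP2C9 (5 pmol) in 0.2 mL incubations with 20 μM (S)-flurbiprofen held constant, in 50 mM potassium phosphate pH 7.4. Run at 37 °C for 20 min, then quenched, and 4′-OH flurbiprofen formation measured. Test compounds were dosed from DMSO on a log scale, with 1% DMSO final in all reactions, in triplicate. Activity is reported as % change versus control.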
What is called inhibition is the relative decrease from the control value, in per cent. Regarding `Nc1cc(N)c(N)cc1N`, the inhibition at 1 µM came out at 50%.

A further series has as its target T1, CYP2C9. The experiment in a line: Inhibition of human CYP2C9 assessed as (S)-Flurbiprofen hydroxylation at 100 uM. Format: ADME. To be noted: probe (S)-flurbiprofen. The method in brief: (§1)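 Reconstituted CYP2C9 (5 pmol) in 0.2 mL incubations with 20 μM (S)-flurbiprofen held constant, 50 mM potassium phosphate pH 7.4, 37 °C for 20 min. Test compounds diluted in DMSO (1% final in all reactions, controls included), screened on a log scale from 0.001–1000 μM depending on solubility. 4′-OH flurbiprofen formation measured after quench. Triplicate reactions.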
`O=C(c1ccc(F)cc1)c1cnc2sccn12`: the inhibition at 100 µM is 50%.

Consider `CN1C(=O)N(c2ccc(Cl)c(Cl)c2)C(=N)C1=S`, for which the inhibition at 100 µM amounted to 50%.

For a further series, the target named is T1, CYP2C9. Briefly: (§2) Activation of human CYP2C9 assessed as (S)-Flurbiprofen hydroxylation. Format: ADME. On the set-up: concentration or dose not given beside the values. Particulars: probe (S)-flurbiprofen. The method in brief:
as §1
As for `CC(=O)Oc1ccc(S(=O)(=O)c2ccc(OC(C)=O)cc2)cc1`, the activity turned out to be 8%.

Regarding `Cc1ccc(S(=O)(=O)c2ccc(C)cc2)cc1`, the activity was found to be 50.6%.

With `NCC(=O)Nc1ccc2ccccc2c1`, the activity came to 4.4%.

On to `Cc1cccc(C(=O)[C@@H](O)c2cccc(C)n2)n1`, for which the activity worked out at 46%.

As to `Cn1c(=O)[nH]c(=O)c2ncn(CC(=O)c3ccc(F)cc3)c21`, the activity amounted to 7.7%.

With `[O-][S+](c1ccccc1)c1ccccc1`, the activity worked out at 3.5%.

For the molecule `Cc1ccc([C@@H]2NC(=O)c3ccccc3N2)cc1`, the activity was found to be 6.6%.

On to `Cn1c(=O)c2c(ncn2CN2CCCC2)n(C)c1=O`, for which the activity is 3%.

`O=S(=O)(c1ccc(O)cc1)c1ccc(O)cc1`: the activity came out at 95%.

Regarding `O=S(=O)(c1ccccc1)c1ccccc1` [(PHENYLSULFONYL)BENZENE], the activity was 40%.

In the next series the target is T2, Cytochrome P450 2C9 (Homo sapiens, UniProt P11712). The series is described as §2. On the set-up: concentration or dose not given beside the values.
T2 sequence (P11712 whole entry): as above
Details: not given
Format: ADME. The essentials: as §1
In the case of `Nc1ccc(S(=O)(=O)c2ccc(N)cc2)cc1` [DAPSONE], the activity was 95% and 64.1%.

Another series concerns the target T2, Cytochrome P450 2C9. The experiment in a line: Activation of human CYP2C9 assessed as (S)-Flurbiprofen hydroxylation. Details: concentration or dose not given beside the values.
Details: not given
On to `O=C(O)c1ccc(S(=O)(=O)c2ccc(C(=O)O)cc2)cc1`, for which the activity was -5%.

For `Nc1ccc(S(=O)(=O)c2ccc([N+](=O)[O-])cc2)cc1`, the activity is -10.6%.

For the molecule `COc1ccc(S(=O)(=O)c2ccc(OC)cc2)cc1`, the activity is given as -25%.

In the case of `c1ccc2c(c1)sc1ccccc12` [DIBENZOTHIOPHENE], the activity is recorded as -10.6%.

For the molecule `Nc1ccc(S(=O)(=O)Nc2ncccn2)cc1` [SULFADIAZINE], the activity is listed as -17.1%.

As to `Cc1cc(C)nc(NS(=O)(=O)c2ccc(N)cc2)n1` [SULFAMETHAZINE], the activity is -18.8%.
